# Screening data as filed in PubChem BioAssay.
# CSC inhib = blocks cancer stem cells | cancer stem cell-like cells viability, luminescence | 1.1% of 300,000 active | inhibition, % at 7.5 µM; in the data active = inhibition above about 75%; inconclusive = no clear call, values can overlap the other calls; tested in HMLE shEcad cells
# Beta cell apopt = beta cell apoptosis inhibition; AID 435005; 0.8% of 300,000 active; INS-1E cytokine-induced death, ATP luminescence, 48 h; percent of positive-control rescue, neutral wells zero; protection from apoptosis, % (test concentration not listed);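 active = Every replicate reaches about 75%, or at least half do and their mean reaches it too, limit read from the data; inconclusive = At least half of replicates reach the limit but their mean does not; inactive = Under half of replicates reach the limit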;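 note: 0% = cytokine-treated negative control wells and 100% = positive control rescue; higher means more ATP so stronger rescue from cytokine killing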
# T cruzi inh = T. cruzi replication inhibition; inhibition, % (no concentration beside the values); 1.4% of 300,000 active; T. cruzi beta-gal in NIH3T3, luminescence, 90 h;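 active = mean inhibition across valid replicates above about 55%, limit read from the data; inconclusive = mean below that limit but half or more replicates reach it; inactive = mean below it, under half of replicates reach it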;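 note: signal also drops with host cell toxicity which is not excluded here; 0% = plate median of DMSO wells and 100% = zero luminescence signal; higher percent means less beta-gal luminescence so fewer parasites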
#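 System – NIH/3T3 host cells with β-galactosidase reporter T. cruzi · Doses – single 50 nL compound addition per well in DMSO · Reagent – 5000 T. cruzi trypomastigotes/well · Medium – Low-serum DMEM with 2% FBS · Timing – ≥90 h infection period, 3 h prior cell attachment · Evaluation – parasite load inhibition, % · Technique – GalScreen luminescence, 60 min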
# Calb FLC = C. albicans growth modulation with fluconazole; C. albicans CaCi-2 (fluconazole-resistant clinical isolate) + fluconazole, Alamar Blue growth, 48 h; growth inhibition, % (test concentration not listed); 0.57% of 300,000 active;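 active = growth inhibition above about 58% in most replicates, limit read from the data, passing the limit was not always enough; inconclusive = exactly half the replicates above a set limit; inactive = most replicates below a set limit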;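 note: all wells also contain fluconazole at 8 µg/ml as a sub-toxic cotreatment; 0% = median of DMSO wells and 100% = median of geldanamycin control wells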
# Mdm2-MdmX inh = human Mdm2/MdmX binding inhibition | O15151+Q00987 | 3% of 330,000 active | SaOS-2 split-luciferase Mdm2/MdmX complementation, luminescence | inhibition, % at 8 µM;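 active = inhibition of at least 50% at 8 µM in the primary screen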
# Target sequence (O15151 whole entry, looked up): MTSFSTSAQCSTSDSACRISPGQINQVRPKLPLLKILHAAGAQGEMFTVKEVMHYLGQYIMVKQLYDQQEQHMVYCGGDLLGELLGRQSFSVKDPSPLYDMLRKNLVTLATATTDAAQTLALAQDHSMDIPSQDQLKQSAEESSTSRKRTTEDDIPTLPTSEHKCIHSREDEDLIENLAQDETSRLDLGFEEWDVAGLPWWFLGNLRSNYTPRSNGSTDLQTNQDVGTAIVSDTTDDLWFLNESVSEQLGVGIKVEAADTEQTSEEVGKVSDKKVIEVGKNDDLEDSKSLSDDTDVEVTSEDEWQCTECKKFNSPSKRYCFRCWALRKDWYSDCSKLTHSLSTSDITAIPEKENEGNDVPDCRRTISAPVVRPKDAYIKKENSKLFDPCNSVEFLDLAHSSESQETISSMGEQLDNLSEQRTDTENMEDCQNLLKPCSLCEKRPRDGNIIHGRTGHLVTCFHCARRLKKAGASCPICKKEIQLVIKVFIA
# Target sequence (Q00987 whole entry, looked up): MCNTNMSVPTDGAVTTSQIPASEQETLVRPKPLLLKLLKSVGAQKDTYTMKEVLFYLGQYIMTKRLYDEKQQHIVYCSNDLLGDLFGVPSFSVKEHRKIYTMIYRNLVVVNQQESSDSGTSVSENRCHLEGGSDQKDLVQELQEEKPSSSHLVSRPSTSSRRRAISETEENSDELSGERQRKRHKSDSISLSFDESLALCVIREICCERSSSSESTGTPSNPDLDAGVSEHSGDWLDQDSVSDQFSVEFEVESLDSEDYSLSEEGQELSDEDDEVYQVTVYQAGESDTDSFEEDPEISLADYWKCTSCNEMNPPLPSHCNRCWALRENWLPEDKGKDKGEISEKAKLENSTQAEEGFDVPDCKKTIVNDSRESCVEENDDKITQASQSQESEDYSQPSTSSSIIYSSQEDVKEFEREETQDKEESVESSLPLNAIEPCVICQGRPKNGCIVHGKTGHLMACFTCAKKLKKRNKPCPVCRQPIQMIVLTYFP
# SKKanGAS inh = inhibitors of SKKanGAS S. pyogenes growth in kanamycin (SK-promoter or general growth effect). 1.3% of 300,000 active. BacTiter-Glo, 6 h. inhibition, % at 7.5 µM;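 active = mean replicate score, as percent of positive control median, at least 50; inconclusive = mean below 50 but one replicate at or above 50; inactive = mean and every replicate below 50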;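 note: strain carries kanamycin resistance gene driven by streptokinase promoter and grows in 40 µg/ml kanamycin; loss of luminescence reflects streptokinase promoter inhibition or plain growth inhibition; 0% = median of DMSO wells and 100% = positive control at its reference dose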
# Mdm2 MdmX conf = human Mdm2/MdmX binding inhibition, confirmed | shares compounds with Mdm2-MdmX inh | luminescent assay | inhibition, % at 8 µM | 55% of 10,000 active; in the data active = inhibition above about 40%
# FLuc counter = full-length luciferase inhibition in Mdm2/MdmX counter-screen; 77% of 6,200 active; shares compounds with Mdm2-MdmX inh; inhibition, % at 8 µM; SaOS-2 full-length luciferase counterscreen, luminescence;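 active = mean inhibition at 8 µM reaching about 37%, which flags the compound as non-specific, limit read from the data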;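 note: p53-null SaOS-2 cells with luciferase driven by a doxycycline-inducible promoter; compound on cells about two nights before reading with doxycycline added after day one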
# The depositor's hits bear a star; ? = inconclusive; . = not tested or not shown; ! = a repeat was not active. The list is not random: actives were taken first. Their share in the collection is about 5.7%.
SMILES,CSC inhib,Beta cell apopt,T cruzi inh,Calb FLC,Mdm2-MdmX inh,SKKanGAS inh,Mdm2 MdmX conf,FLuc counter
Cc1ccc(NC(=S)NCc2ccc(F)cc2)cc1,-17.8,.,-9.0,-8.6,20.6,-13.3,.,.
COc1cnc(-c2ccccn2)nc1NC(C)C,-2.2,67.7,76.9*,113.3*,79.2*,?,87.4*,48.3*
CN(c1ccccc1)S(=O)(=O)c1ccc(Cl)c(C(=O)Nc2ccccc2N2CCOCC2)c1,.,.,.,.,21.0,.,.,.
CCc1cc(C(=O)N/N=C/c2ccc(O)cc2O)c2ccccc2n1,94.1*,92.5*,32.6,6.9,63.5*,2.8,63.7*,36.1*
COc1cc2c3nnc(-c4ccc(F)cc4)c-3cn(Cc3cccc(C)c3)c2cc1OC,17.6,23.3,6.9,-3.5,96.5*,-1.0,99.2*,86.9*
CC(=O)c1ccc(Nc2cc(C)nc3c(C)cc(C)cc23)cc1,-7.3,77.5*,21.4,-6.6,64.0*,7.2,61.2*,65.4*
CN1Cc2cc(C(=O)c3cc(Cl)cc(CSc4ncccn4)c3O)cnc2NC1=O,67.7,22.6,32.2,-7.2,58.7*,50.4*,73.0*,88.5*
COc1ccc(C(=O)N(Cc2ccccc2)Cc2cc3cc4c(cc3[nH]c2=O)OCCO4)cc1,6.2,-0.8,-9.6,14.0,51.5*,8.9,65.0*,50.8*
O=c1c2ccccc2nnn1CSc1nnc2sc3ccccc3n12,-4.7,2.0,-1.7,-11.5,52.6*,1.2,54.4*,113.2*
CCCCn1c(=S)[nH]c2cc(S(=O)(=O)N3CCOCC3)ccc21,-24.3,3.4,.,.,-7.2,.,.,.
COc1ccc(CC(=O)OCC(=O)NCc2ccco2)cc1OC,-5.3,-2.2,3.8,-2.4,5.5,-4.1,.,.
CCc1ccc(/C(C)=N/NC(=O)c2ccccn2)cc1,-1.9,1.3,10.9,-11.1,-23.5,-8.0,.,.
CCCCn1c(=O)[nH]c(=O)c2c1nc(-c1ccc(-c3ccccc3Br)o1)n2CCOC,6.1,-1.8,23.3,0.2,53.1*,15.2,5.7,.
CN(C)CCCN(C(=O)c1ccco1)c1nc2ccc(F)cc2s1,-14.9,-5.6,47.8,-3.5,-19.0,5.6,.,.
CCOC(=O)CSc1ncc(-c2ccc([N+](=O)[O-])cc2)[nH]1,-9.2,2.0,-9.8,8.6,11.0,-0.3,.,.
CC[C@@](C)(NS(=O)(=O)OCC(Cl)(Cl)Cl)c1ccccc1,-8.2,0.3,-11.7,-12.3,24.5,-1.4,.,.
Cc1ccc(-n2c(COc3c(C)cccc3C)nnc2SCC(=O)Nc2nccs2)cc1,-3.5,-2.7,4.7,5.7,-27.0,1.1,.,.
COc1ccc(C(CNC(=O)c2ccc(S(=O)(=O)N3CC(C)CC(C)C3)cc2)N(C)C)cc1 (stereo not drawn),34.4,6.0,.,.,51.4*,.,17.1,.
Cc1cccc(OCC(=O)NC(=S)Nc2ccccc2N2CCOCC2)c1C,20.8,-0.4,-14.1,4.1,73.3*,-6.0,14.6,.
O=C(Cc1ccc(Cl)cc1)Nc1ccc(-c2cc3ccccc3oc2=O)c(Cl)c1,81.7*,24.6,52.6,-11.6,59.1*,23.2,62.3*,51.7*
Cc1cccc(C)c1NC(=O)c1cn(-c2ccccc2)nc1-c1ccccc1,-6.8,0.3,-14.0,-2.4,-5.7,-0.2,.,.
CCCCc1ccc(NC(=O)CSc2nc(=O)n(CCN(CC)CC)c3c2CCC3)cc1,79.7*,8.2,20.1,2.9,59.4*,2.8,35.5,61.5*
COc1cccc(NC(=O)c2cccc(C)c2[N+](=O)[O-])c1,15.0,-4.5,3.9,-8.9,8.8,1.9,.,.
COc1ccc(Cl)cc1S(=O)(=O)N(C)CC(=O)N1CCCC1,-15.3,-7.6,-3.7,7.6,10.1,-4.8,.,.
O=C(c1ccc(C#CC2(O)CCCCC2)cc1)N1CCN(Cc2ccccc2)CC1,-5.0,-1.5,13.5,-15.7,12.9,3.7,.,.
SMILES,CSC inhib,Beta cell apopt,T cruzi inh,Calb FLC,Mdm2-MdmX inh,SKKanGAS inh,Mdm2 MdmX conf,FLuc counter
CC(C)=CCC/C(C)=C/CC(C)(C)CNCCN1CCNCC1,65.0,7.0,?,-22.5,87.7*,-11.2,29.9,.
OCCCCNCc1ccc(OCc2ccccc2Cl)cc1,-3.2,3.8,40.8,-4.5,-0.4,4.2,.,.
O=C(Nc1ccccc1Oc1ccccc1)c1cc([N+](=O)[O-])ccc1Cl,1.4,-9.7,-2.7,11.2,78.7*,1.8,48.1*,68.4*
NC(=S)N/N=C\c1c(OCc2ccccc2Cl)ccc2ccccc12,28.1,37.5,.,33.7,52.7*,49.7*,5.0,.
c1cnc2c(c1)ccc1cccnc12,2.9,58.5,54.6*!,109.8*,77.4*,23.9,82.0*,50.5*
COc1ccccc1OCC(=O)N/N=C/c1cccc2cccnc12,-3.4,-2.2,-10.0,2.0,19.2,-0.7,.,.
O=C1NC[C@H](c2ccccc2)OC(=O)[C@@H](Cc2ccc(F)cc2)CC/C=C/C[C@H]1CC(=O)N(CCO)Cc1ccccc1,31.4,3.7,.,.,78.2*,.,50.5*,62.2*
CC(C)CC(=O)OC1C(N2CCOCC2)c2c(ccc(/C=C/C(=O)N3CCOCC3)c2O)OC1(C)C (stereo not drawn),-20.9,4.3,-3.9,-4.6,17.0,-8.3,.,.
C#CC[N+](C)(C)CCCCCCCCCC,-0.5,16.1,28.4,-25.3,70.7*,3.4,67.6*,55.9*
COc1ccc(C(=O)Nc2nc(-c3ccccc3)c(C(C)=O)s2)c(OC)c1,47.2,-9.8,-19.3,?,57.9*,-27.5,20.9,113.0*
Cc1ccc(S(=O)(=O)N2CCOCC2)cc1NC(=O)COC(=O)/C=C/c1ccc(F)cc1,1.3,2.1,.,.,11.8,.,.,.
CCNC(=O)N1CCN(CCCC(c2ccc(F)cc2)c2ccc(F)cc2)CC1,-6.9,-4.1,.,.,15.5,.,.,.
Cc1cc(/C=C2\SC(=S)N(C)C2=O)c(C)n1-c1cccc(O)c1,?,-0.9,10.5,2.1,77.6*,90.8*,79.5*,97.8*
C/C(=N/NC(=O)CN(c1ccccc1)S(=O)(=O)c1ccccc1)c1ccccc1O,27.8,109.3*,7.1,1.8,71.8*,-15.5,60.1*,26.8
Cc1cc(Cl)ccc1OCCCC(=O)N1CCN(C)CC1,11.6,-7.3,19.7,-4.8,5.6,1.2,.,.
COc1cc2c(cc1OC)C(C)N(C(=O)c1cc(C)on1)CC2 (stereo not drawn),54.2,17.9,-0.9,15.4,60.6*,-2.1,67.5*,82.0*
COc1ccccc1CNS(=O)(=O)c1cccs1,-8.8,-7.5,-7.9,-19.6,23.5,-0.2,.,.
